One series deals with A549. The series is described as follows: Antiproliferative activity against human A549 cells assessed as growth inhibition measured after 48 hrs by sulforhodamine B assay. Particulars: A549, 48 h. Format: functional. The essentials: (§1)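 NCI protocol with minor modifications. DMSO stocks at 40 mM. Cells exposed for 48 h to serial decimal dilutions, 0.001–100 µM. GI50 in µM from at least two independent experiments, with SD.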
(In general: In SRB staining, fixed cells bind dye roughly in proportion to their protein.)

In the next series the test system is HBL-100. The series is described as follows: Antiproliferative activity against human HBL100 cells assessed as growth inhibition measured after 48 hrs by sulforhodamine B assay. The format is functional. Conditions: HBL-100, 48 h. Put shortly: as §1
Series [1] deals with HeLa. The series is described as follows: Antiproliferative activity against human HeLa cells assessed as growth inhibition measured after 48 hrs by sulforhodamine B assay. The format is functional. Put shortly:
as §1

For series [2], the system named is T47D. Put plainly: Antiproliferative activity against human T47D cells assessed as growth inhibition measured after 48 hrs by sulforhodamine B assay. Format: functional. The essentials: as §1
Series [3] relates to WiDr. Put plainly: Antiproliferative activity against human WiDr cells assessed as growth inhibition measured after 48 hrs by sulforhodamine B assay. The format is functional. The essentials:
as §1

A short description of series [4]: (§2) Cytotoxicity against human hTERT-BJ cells assessed as growth inhibition measured after 48 hrs by sulforhodamine B assay. Conditions: hTERT-BJ cells. Format: cell-based. Put shortly: (§3)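 NCI protocol with minor modifications. Human tumour lines or fibroblasts in RPMI 1640 with 1 mM glutamine, 5% FBS and antibiotics, 37 °C, 5% CO2, low passage. DMSO stocks at 40 mM. Cells exposed for 48 h to serial decimal dilutions, 0.001–100 µM. GI50 in µM from at least two independent experiments, with SD.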

Series [5] concerns SW1573. Put plainly: Antiproliferative activity against human SW1573 cells incubated for 48 hrs in presence of P-gp and CYP3A4/5 inhibitor verapamil by sulforhodamine B assay. The format is functional. Conditions: SW1573, 48 h. Put shortly: (§4)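 Wild-type and P-gp-overexpressing SW1573 cells were grown in RPMI 1640 with 1 mM glutamine, 5% FBS and antibiotics at 37 °C. Cells were exposed for 48 h to serial decimal dilutions, 0.001–100 µM, with or without 10 µM verapamil. GI50 values come from at least two independent experiments, with SD.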

In series [6] the test system is SW1573. Put plainly: Antiproliferative activity against human SW1573 cells over-expressing P-gp incubated for 48 hrs in presence of P-gp and CYP3A4/5 inhibitor verapamil by sulforhodamine B assay. The format is functional. Particulars: SW1573, 48 h. Put shortly:
as §4

For series [7], the system named is SW1573. The series is described as follows: Resistance factor, ratio of GI50 for antiproliferative activity against human SW1573 cells over-expressing P-gp incubated for 48 hrs in presence of P-gp and CYP3A4/5 inhibitor verapamil by sulforhodamine assay to GI50 for antiproliferative activity against human SW1573 cells incubated for 48 hrs in presence of P-gp and CYP3A4/5 inhibitor verapamil by sulforhodamine B assay. Format: functional. Put shortly: (§5)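 Resistance factor: GI50 in SW1573/PGP divided by GI50 in wild-type SW1573. Both came from 48 h exposure, with or without 10 µM verapamil. GI50 values are from at least two independent experiments.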

Series [8] concerns HeLa. Put plainly: Anticancer activity against human HeLa cells assessed as increase in ROS production at 1 uM measured after 48 hrs by ROS-GloTM H2O2 assay. Format: functional, cell-based. The essentials: (§6)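 HeLa cells in RPMI 1640 with 1 mM glutamine, 5% FBS and antibiotics, 37 °C, 5% CO2. Exposed to compound at 1 or 10 µM for 48 h. ROS (H2O2) read with a non-lytic, HRP-free luminescent kit per the manufacturer.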

Series [9] relates to SW1573. Put plainly: Antiproliferative activity against human SW1573 cells incubated for 48 hrs in absence of P-gp and CYP3A4/5 inhibitor verapamil by sulforhodamine B assay. The format is functional. Particulars: SW1573, 48 h. The essentials: as §4
Series [10] has as its system SW1573. The series is described as follows: Antiproliferative activity against human SW1573 cells over-expressing P-gp incubated for 48 hrs in absence of P-gp and CYP3A4/5 inhibitor verapamil by sulforhodamine B assay. Conditions: SW1573, 48 h. The format is functional. Put shortly: as §4
Series [11] relates to SW1573. The series is described as follows: Resistance factor, ratio of GI50 for antiproliferative activity against human SW1573 cells over-expressing P-gp incubated for 48 hrs in absence of P-gp and CYP3A4/5 inhibitor verapamil by sulforhodamine B assay to GI50 for antiproliferative activity against human SW1573 cells incubated for 48 hrs in absence of P-gp and CYP3A4/5 inhibitor verapamil by sulforhodamine B assay. The format is functional. The essentials:
as §5

Series [12] concerns the target T1, Histone deacetylase 8 (Homo sapiens) (UniProt Q9BY41).
T1 sequence (whole entry): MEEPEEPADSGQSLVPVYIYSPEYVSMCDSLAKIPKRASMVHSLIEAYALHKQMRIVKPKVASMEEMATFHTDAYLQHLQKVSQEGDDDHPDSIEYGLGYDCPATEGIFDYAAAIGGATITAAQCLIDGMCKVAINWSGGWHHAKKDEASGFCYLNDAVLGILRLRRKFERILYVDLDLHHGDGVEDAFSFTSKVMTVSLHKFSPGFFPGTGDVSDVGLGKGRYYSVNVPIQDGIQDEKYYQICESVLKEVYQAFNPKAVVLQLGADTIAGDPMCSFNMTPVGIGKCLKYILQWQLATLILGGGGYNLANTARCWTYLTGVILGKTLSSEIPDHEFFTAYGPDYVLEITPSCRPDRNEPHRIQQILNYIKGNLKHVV
The series is described as follows: Potency index, ratio of inhibition activity of trichostatin to inhibition activity of compound HDAC8 (unknown origin).

Series [13] relates to T47D. Put plainly: Potency index, ratio of GI50 for CDDP to test compound GI50 for antiproliferative activity against human T47D cells. Format: functional.
For series [14], the system named is WiDr. Put plainly: Potency index, ratio of GI50 for CDDP to test compound GI50 for antiproliferative activity against human WiDr cells. The format is functional.
Series [15] relates to HeLa. The series is described as follows: Anticancer activity against human HeLa cells assessed as increase in ROS production at 10 uM measured after 48 hrs by ROS-GloTM H2O2 assay. The format is functional, cell-based. Put shortly: as §6
Series [16] can be described thus: Selectivity index, ratio of GI50 for Cytotoxicity against human hTERT-BJ cells to ratio of GI50 for antiproliferative activity against human A549 cells. Format: toxicity, cell-based. Particulars: hTERT-BJ cells versus A549 cells, read-out: RatioGI50.
A short description of series [17]: Selectivity index, ratio of GI50 for Cytotoxicity against human hTERT-BJ cells to ratio of GI50 for antiproliferative activity against human HBL100 cells.
The nature of series [18]: Selectivity index, ratio of GI50 for Cytotoxicity against human hTERT-BJ cells to ratio of GI50 for antiproliferative activity against human HeLa cells. Particulars: hTERT-BJ cells versus HeLa cells, read-out: RatioGI50. Format: toxicity, cell-based.
Series [19] can be described thus: Selectivity index, ratio of GI50 for Cytotoxicity against human hTERT-BJ cells to ratio of GI50 for antiproliferative activity against human T47D cells. Format: toxicity, cell-based. Conditions: hTERT-BJ cells versus T47D cells, read-out: RatioGI50.
The nature of series [20]: Selectivity index, ratio of GI50 for Cytotoxicity against human hTERT-BJ cells to ratio of GI50 for antiproliferative activity against human WiDr cells. The format is toxicity, cell-based. Particulars: hTERT-BJ cells versus WiDr cells, read-out: RatioGI50.
In a further series the test system is hTERT-BJ. The series is described as §2. The format is cell-based. Particulars: htert-bj, 48 h. The essentials:
as §3

The text below walks through data of ChEMBL document CHEMBL4351017, “Selenocoumarins as new multitarget antiproliferative agents: Synthesis, biological evaluation and in silico calculations” (Eur J Med Chem, 2019).

Activity calls are given as the source filed them. The rule behind the calls is not given here. Where only a bound is given, the exact number is not on record here.

With `Cc1cc(=O)oc2cc(NC(=[Se])Nc3ccc4c(C)cc(=O)oc4c3)ccc12`, the 50% growth inhibitory concentration (GI50) with A549 turned out to be 3.2 µM; in the series with HBL-100, 3.5 µM; with HeLa [1] it was 2.9 µM; in the series on T47D [2] it was 3.6 µM; with WiDr [3] it was 4.5 µM; in the series with SW1573 [5], 9 µM. Also, the GI50 in the series with SW1573 [6] is 21 µM; with SW1573 [9], 4.5 µM; with SW1573 [10], 55 µM. The GI50 at 48 h in [4] was 4.9 µM. Further, the RatioGI50 in the series on SW1573 [7] is given as 2.3; in the series with SW1573 [11], 12; with T47D [13], “<=6”; in the series on WiDr [14] it was “<=6”. Moreover, the outcome in the series with HeLa [8] was Active. The Ratio in [12] was found to be 1.65.
For the compound `CCCCNC(=[Se])Nc1ccc2c(C)cc(=O)oc2c1`, the 50% growth inhibitory concentration (GI50) with A549 is 3 µM; in the series with HBL-100 it was 2.3 µM; in the series with HeLa [1], 5.2 µM; with T47D [2], 2.9 µM; in the series on WiDr [3] it was 3.8 µM; with SW1573 [5], 2.7 µM. Also, the 50% growth inhibitory concentration (GI50) came out at 2 µM in the series with SW1573 [6], 3 µM with SW1573 [9] and 2.3 µM with SW1573 [10]. The concentration for 50% growth inhibition (GI50) at 48 h in series [4] stood at 3.1 µM. The RatioGI50 in the series with SW1573 [7] is 0.7; in the series on SW1573 [11], 0.8; in the series on T47D [13], “<=6”; with WiDr [14] it was “<=6”. In addition, the result with HeLa [8] was Active.
As to `Cc1cc(=O)oc2cc(N=C=[Se])ccc12`, the GI50 in the series with A549 was 3.6 µM; in the series with HBL-100 it was 5 µM; in the series on HeLa [1] it was 12 µM; in the series with T47D [2] it was 3.6 µM; in the series on WiDr [3] it was 4.8 µM; with SW1573 [5], 29 µM. The figures for the 50% growth inhibitory concentration (GI50) with SW1573 [6], in the series on SW1573 [9] and with SW1573 [10] were 24 µM, 27 µM and 29 µM, respectively. Besides, the GI50 at 48 h in series [4] amounted to 50 µM. For the same compound, the figures for the RatioGI50 (with SW1573 [7]; in the series on SW1573 [11]; in [17]) were 0.9, 1.1 and “<=14”, respectively. Also, the result in the series on HeLa [15] was Active. Moreover, the selectivity ratio in series [16], in [18], in [19] and in series [20] was at most 14 throughout.
Take `Cc1cc(=O)oc2cc(NC(=[Se])Nc3ccc(Br)cc3)ccc12`: the GI50 in the series with A549 was found to be 2.7 µM; with HBL-100, 2.2 µM; in the series with HeLa [1], 2.2 µM; in the series with T47D [2], 2.8 µM; with WiDr [3] it was 3.5 µM; with SW1573 [5], 16 µM. The results for the GI50 in the series with SW1573 [6], in the series with SW1573 [9] and in the series on SW1573 [10] were 16 µM, 11 µM and 9.6 µM, respectively. The 50% growth inhibitory concentration (GI50) at 48 h in series [4] is 4.4 µM. Also, the RatioGI50 with SW1573 [7] is reported as 1; in the series with SW1573 [11], 0.9; with T47D [13], “<=6”; with WiDr [14], “<=6”. For the same compound, the result in the series with HeLa [8] was Active.
In the case of `CCCCOC(=[Se])Nc1ccc2c(C)cc(=O)oc2c1`, in the series on hTERT-BJ, the GI50 result is “Nd(Insoluble)”.

In general, GI50 refers to the concentration at which growth is held to half of that of the control.
